Compound activity (PubChem)
Measles CPE = compounds protecting cells from measles virus cytopathic effect, primary screen, measles RdRp inhibitor project, single point, MLSMR library, absorbance. Measles virus-infected cells, CPE protection. AID 841, 2007. protection (pct of control), % at 4 µM. actives 1.5% (n = 140,000); in the data active = protection mostly above about 24%, no sharp cut-off; inactive = mostly below about 26%
NPY2 pot ag = NPY-Y2 potentiators or agonists, primary screen, cell-based | cells expressing NPY-Y2, potentiator/agonist read-out | activation, % at 3.6 µM | actives 0.45% (n = 220,000) | AID 1359, 2008; in the data active = activation above about 27%;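 note: cells stimulated with NPY near EC25 plus isoproterenol at EC100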
NPY Y2 blocker = NPY-Y2 receptor antagonists, primary screen, cell-based. Neuropeptide Y receptor type 2 (Homo sapiens), P49146. NPY-Y2 expressing cells, antagonist mode. inhibition, % at 2.7 µM. actives 0.99% (n = 140,000). AID 793, 2007; in the data active = inhibition above about 17%
NPY-Y1 antag = NPY-Y1 receptor antagonists, primary screen, cell-based. Neuropeptide Y receptor type 1 (Homo sapiens), P25929. HEK293-CNG Y1 cells, membrane potential fluorescence; NPY at EC95, then isoproterenol. inhibition, % at 3.6 µM. actives 1% (n = 200,000);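 active = inhibition above the campaign mean inhibition of all tested compounds plus 3 SD, cut at about 20% in these data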
Target sequence (P25929 whole entry, looked up): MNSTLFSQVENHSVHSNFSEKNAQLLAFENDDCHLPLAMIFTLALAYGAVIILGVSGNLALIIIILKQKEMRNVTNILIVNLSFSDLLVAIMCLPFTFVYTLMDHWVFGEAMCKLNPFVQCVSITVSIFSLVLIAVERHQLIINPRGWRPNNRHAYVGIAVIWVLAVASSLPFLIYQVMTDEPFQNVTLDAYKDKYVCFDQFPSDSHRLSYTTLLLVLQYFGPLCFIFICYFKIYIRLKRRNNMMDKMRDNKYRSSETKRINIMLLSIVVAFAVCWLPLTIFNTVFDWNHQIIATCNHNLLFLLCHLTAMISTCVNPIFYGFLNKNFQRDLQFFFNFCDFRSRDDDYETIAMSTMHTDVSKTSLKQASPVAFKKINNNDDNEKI
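Material: HEK293 cells co-expressing NPY Y1 receptor and cyclic-nucleotide gated channel. Timing: compound incubation 1 h at room temperature, readout 45 min post-stimulation. Signal: fluorescence, membrane potential probe.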
NPY1 pot ag = NPY-Y1 receptor potentiators or agonists, primary screen, cell-based; actives 0.37% (n = 220,000); Neuropeptide Y receptor type 1 (Homo sapiens), P25929; activation, % at 3.6 µM; NPY-Y1 expressing cells, potentiator/agonist activation; in the data active = activation above about 33%, passing the limit was not always enough;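 note: cells stimulated with NPY at EC10 then isoproterenol at EC100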
Rad51 HR inh = human RAD51 strand exchange inhibitors, primary screen, biochemical, fluorescence. DNA repair protein RAD51 homolog 1 (Homo sapiens), Q06609. hRad51 DNA strand exchange, fluorescence dequenching. inhibition, % at 10 µM. actives 0.085% (n = 200,000);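 active = inhibition above 40% at the single screening dose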
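material = hRad51 filaments on single-stranded DNA | reagent = Donor/quencher-labelled 47-bp dsDNA substrate | compound = 10 µM final, single point | schedule = strand-exchange reaction 15 min at room temperature | measured by = fluorescein emission 520 nm, excitation 485 nm | read-out basis = % inhibition versus plate control and blank means | benchmarks = plate controls and plate blanks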
Of the large screens only hits and unclear results are named; the others gave an inactive call. In the library only some 2.8% were active in any assay of this set; here they are far more common.

Cc1noc(C)c1COc1ccc(C(=O)OCC(=O)N2CC3(C)CC2CC(C)(C)C3)cc1 (centres undefined)	Measles CPE 51.2
O=C(OCCN1C(=O)c2cccc3c(N4CCOCC4)ccc(c23)C1=O)c1ccc(Cl)cc1Cl	none
CCOC(=O)Nc1ccc(Cc2ccncc2)cc1	none (no result: Measles CPE, NPY Y2 blocker)
S=c1[nH]nc(-c2cccnc2)n1Cc1ccccc1	Measles CPE 49.7
CC(C)NCC(O)c1ccc(NS(C)(=O)=O)cc1 (centres undefined)	NPY1 pot ag 96 (no result: Measles CPE, NPY Y2 blocker)
O=C(Nc1cccc2cccnc12)C1CCCC1	Measles CPE 28.6
COc1ccc(C(=O)Oc2cc3c4c(c2)C(C)=CC(C)(C)N4C(=O)C3=O)cc1OC	none
Cc1noc(C)c1COc1ccc(C(=O)OCC(N)=O)cc1	none (no result: Measles CPE, NPY Y2 blocker)
CCOC(=O)C1(CC2CCCCO2)CCN(Cc2nc(C(C)C)cs2)CC1 (centres undefined)	none (no result: Measles CPE, NPY Y2 blocker)
COc1ccc2c(Cl)c(-c3nnc4n3CCCCC4)sc2c1	Measles CPE 42.7
COc1cc(CN2CCN(c3ccc(C)cc3)CC2)cc([N+](=O)[O-])c1O	Rad51 HR inh 117.2
O=c1ccc2ccc(OCc3nnc(-c4ccccc4Br)o3)cc2o1	none
O=[N+]([O-])c1cc(/C=N/NC(=S)Nc2ccccc2Cl)ccc1Cl	NPY2 pot ag 36, NPY1 pot ag 41 (no result: Measles CPE, NPY Y2 blocker)
COc1cccc(OCc2nc(-c3ccc(Br)o3)no2)c1	none (no result: Measles CPE, NPY Y2 blocker)
O=C(NC1=NCCS1)C1Cc2ccccc2CN1C(=O)c1ccccc1 (centres undefined)	Measles CPE 29.2
Clc1c(-c2nnc3n2CCCCC3)sc2ccccc12	none
Cc1ccc(OCC(O)Cn2c(=N)n(Cc3ccccc3)c3ccccc32)cc1 (centres undefined)	NPY Y2 blocker 31.7, NPY-Y1 antag 23.4
COc1ccc(OCC(O)Cn2c(=N)n(Cc3ccccc3)c3ccccc32)cc1 (centres undefined)	NPY Y2 blocker 31.7, NPY-Y1 antag 32.8
CC(NCCC(Cc1ccccc1)c1ccco1)c1ccccc1 (centres undefined)	none (no result: Measles CPE, NPY Y2 blocker, NPY-Y1 antag)
CCCCOC(=O)CCNc1n[nH]c(=O)[nH]c1=O	Measles CPE 55.7
Cc1ccccc1OCC(=O)Nc1sc(C(=O)Nc2cccc(C)c2C)c(C)c1C#N	Measles CPE 103
O=C(/C=C/Nc1ccc(Cc2ccc(N/C=C/C(=O)C(F)(F)F)cc2)cc1)C(F)(F)F	none
CC1=C(C(=O)Nc2ccccc2)C(c2ccncc2)C(C#N)=C(SCC(=O)NC2CC2)N1 (centres undefined)	Measles CPE 34.2
Cc1ccc(NC(=O)c2ccc(CSc3ccccn3)cc2)c(O)c1	none (no result: Measles CPE, NPY Y2 blocker, NPY-Y1 antag)
CCOC(=O)C(=CNc1ccc(C)cc1C)C(=O)OCC	Measles CPE 37.4
CC(C)n1c(SCC(=O)N2CCCC2)nc2c1c(=O)n(C)c(=O)n2C	Measles CPE 33.0
N#Cc1c(NC(=O)c2ccccc2)sc2c1CCC2	none
COc1ccc(CCNc2ccc(N3C(=O)CC(C)C3=O)cc2[N+](=O)[O-])cc1 (centres undefined)	none (no result: Measles CPE, NPY Y2 blocker, Rad51 HR inh)
CC(=O)N/C(=C\c1ccc(F)cc1)C(=O)N(C)C	none
O=S(=O)(c1ccc(Oc2ccc(-c3nnco3)cc2)nc1)N1CCC(Cc2ccccc2)CC1	Measles CPE 43
O=C(NCc1ccco1)c1ccc(COCC(F)(F)F)cc1	none
CC(C)(C)NC(=O)COC(=O)c1ccc(Cl)cc1O	none (no result: Measles CPE, NPY Y2 blocker)
COc1ccc(OCCCC(=O)NCC(C)C)cc1	none
COc1ccc(N(CC(=O)N2CCN(C)CC2)S(C)(=O)=O)cc1OC	Measles CPE 50.5
Cc1cccc(NC(NC(=O)c2ccccn2)C(Cl)(Cl)Cl)c1 (centres undefined)	Measles CPE 39
COc1ccc(-c2nnc(Nc3ccc(CC(N)=O)cc3)c3ccccc23)cc1	Measles CPE 64
CNC(=S)Nc1ccc(OCc2ccccc2)cc1	none (no result: Measles CPE, NPY Y2 blocker, Rad51 HR inh)
CC1Cc2cc(-c3csc(NC(=O)Cc4ccccc4)n3)ccc2N1S(C)(=O)=O (centres undefined)	Measles CPE 71.3
COc1ccc(N(CC(=O)Nc2cccc(N(C)S(C)(=O)=O)c2)S(C)(=O)=O)cc1OC	Measles CPE 42.6
CCCCOC(=O)C1=C(C)Nc2ncnn2C1c1ccc(OC)c(OC)c1OC (centres undefined)	none
Cc1c(/C(O)=C2/C(=O)C(=O)N(CCN3CCOCC3)C2c2ccccn2)cnn1-c1ccccc1 (centres undefined)	none (no result: Measles CPE, NPY Y2 blocker)
Cc1nn(C)c(Cl)c1C(=O)NCC(=O)NCc1ccccc1	Rad51 HR inh 42.0 (no result: Measles CPE, NPY Y2 blocker)
FC(F)(F)c1nnc2ccc(NCc3ccccc3)nn12	none (no result: Measles CPE, NPY Y2 blocker)
Cc1ccc(N2CCN(C(=O)N3CCOCC3)CC2)c(C)c1	none (no result: Measles CPE, NPY Y2 blocker)
CCOc1ccc(NS(=O)(=O)c2ccc3c(c2)CCN3C(=O)C2CCC2)cc1	none
CCOc1ccc(C(=O)NCC(=O)N2CCc3ccccc3C2)cc1OCC	none (no result: Measles CPE, NPY Y2 blocker)
CN1CCC(N(C)C(=O)/C(C#N)=C/c2ccc(OC(F)F)cc2)CC1	Rad51 HR inh 45 (no result: Measles CPE, NPY Y2 blocker, NPY-Y1 antag)
COc1ccc(/C=C/C(=O)NCCc2ccc(S(N)(=O)=O)cc2)cc1	Measles CPE 56
COC(=O)N(NC(=O)C(O)(c1ccccc1)c1ccccc1)c1ccccc1	NPY Y2 blocker 22.2, NPY-Y1 antag 33.4
O=C(C1CCN(CC2CC=CCC2)CC1)N(CCc1ccccc1)Cc1ccccc1 (centres undefined)	NPY Y2 blocker 18, NPY-Y1 antag 24
c1ccc2c(Nc3ccc4c(c3)OCCO4)c3c(nc2c1)CCC3	none (no result: Measles CPE, NPY Y2 blocker)
Cc1ccccc1CN(c1ccc(C(=O)N/N=C/c2ccc(OCC(N)=O)cc2)cc1)S(C)(=O)=O	none (no result: Measles CPE, NPY Y2 blocker, Rad51 HR inh)
Cc1csc2c(=O)[nH]cnc12	none (no result: Measles CPE, NPY Y2 blocker)
Cc1ccc(Nc2c(-c3ccc(N(C)C)cc3)nc3ncccn23)cc1	none (no result: Measles CPE, NPY Y2 blocker, NPY-Y1 antag)
O=C(C1CC(c2ccccc2O)=NO1)N1CCc2ccccc2C1 (centres undefined)	Measles CPE 47.3
